Rows were chosen to be rich in hits. Some 1.9% of all compounds tested hit in one or more screens of this group.
PLC-beta3 inh: human PLC-beta3 inhibitors, primary screen, biochemical, fluorescence; inhibition, % at 12.2 µM; 1-phosphatidylinositol 4,5-bisphosphate phosphodiesterase beta-3 (Homo sapiens), Q01970; Purified PLC-beta3, fluorogenic substrate; AID 720704, 2013; 370,000 compounds, 0.18% hits; in the data active means inhibition above about 11%
HGIII-sPLA2 inh: human group III sPLA2 inhibitors, primary screen, biochemical, QFRET, BODIPY PC-A2 liposome substrate; Group 3 secretory phospholipase A2 (Homo sapiens), Q9NZ20; QFRET BODIPY PC-A2 liposome hydrolysis, fluorescence; 370,000 compounds, 0.56% hits; AID 743126, 2013; inhibition, % at 12.2 µM;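 active means inhibition above mean plus 3 SD of compounds lying within the high and low control bounds, cut at about 19% in these data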
Target sequence (Q9NZ20 whole entry, looked up): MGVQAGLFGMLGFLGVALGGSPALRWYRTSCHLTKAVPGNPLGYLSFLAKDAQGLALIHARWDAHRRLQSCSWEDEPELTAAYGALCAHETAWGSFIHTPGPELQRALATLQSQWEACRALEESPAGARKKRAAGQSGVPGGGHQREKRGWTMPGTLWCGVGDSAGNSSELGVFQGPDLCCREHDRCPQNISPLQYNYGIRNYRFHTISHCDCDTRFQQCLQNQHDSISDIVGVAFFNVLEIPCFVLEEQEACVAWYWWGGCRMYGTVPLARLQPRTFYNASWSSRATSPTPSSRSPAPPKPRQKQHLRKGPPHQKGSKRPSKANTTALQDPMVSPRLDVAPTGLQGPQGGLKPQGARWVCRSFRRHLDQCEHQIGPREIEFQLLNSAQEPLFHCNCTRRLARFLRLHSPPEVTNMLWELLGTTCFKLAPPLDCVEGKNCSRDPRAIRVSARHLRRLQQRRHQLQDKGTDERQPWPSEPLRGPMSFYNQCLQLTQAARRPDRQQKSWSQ
ARFGAP1 inh: inhibitors of rat ARFGAP1 GAP activity, primary screen, biochemical, fluorescence polarization, GDP tracer | inhibition, % at 16.5 µM | 360,000 compounds, 0.26% hits | Arfgap1-stimulated ARF1 GTP hydrolysis, GDP FP detection | ADP-ribosylation factor GTPase-activating protein 1 (Rattus norvegicus), Q62848;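 active means inhibition above a per-plate limit, mean inhibition of low control wells plus 3 SD, cut at about 25% in these data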
Target sequence (Q62848 1-136 limits assumed): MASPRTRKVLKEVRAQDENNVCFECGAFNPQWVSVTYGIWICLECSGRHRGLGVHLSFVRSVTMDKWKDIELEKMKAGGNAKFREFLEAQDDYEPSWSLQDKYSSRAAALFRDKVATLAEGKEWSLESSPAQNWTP
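Assay system: purified rat His6-Arfgap1 residues 1-136 (GAP domain); Reagent: human Δ17 ARF1 bound to GTP; Dosing: 16.5 µM single point, 1.26% DMSO; Times: GTP hydrolysis reaction 2 h at 25 °C; Signal: FP, GDP Alexa 633 tracer displaced from anti-GDP antibody, 620/688 nm; Measure: % inhibition from polarization.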
PLCg1 inh: PLC-gamma1 enzyme inhibitors, primary screen, biochemical, fluorescence, purified enzyme; 370,000 compounds, 0.84% hits; fluorogenic substrate; inhibition, % at 12.2 µM; AID 720700, 2013; 1-phosphatidylinositol 4,5-bisphosphate phosphodiesterase gamma-1 (Homo sapiens), P19174
ASAP1 GAP inh: inhibitors of human ASAP1 ArfGAP activity, primary screen, biochemical, fluorescence polarization; Arf-GAP with SH3 domain, ANK repeat and PH domain-containing protein 1 (Homo sapiens), …; ASAP1-stimulated ARF1 GTP hydrolysis, GDP FP detection; inhibition, % at 16.5 µM; 360,000 compounds, 0.19% hits; AID 624377, 2012; in the data active means inhibition above about 25%
PLCg1 ctr: PLC-gamma1 enzyme inhibitors, counter-screen for PLC-beta3 inhibitor project, biochemical, fluorescence. inhibition, % at 12.3 µM. AID 743258, 2014. purified PLC-gamma1, fluorogenic substrate. shares compounds with PLCg1 inh. 3,300 compounds, 3.1% hits
PLCb3 confirm: PLC-beta3 inhibitor confirmation, biochemical, fluorescence, purified enzyme; shares compounds with PLCg1 inh; fluorogenic substrate fluorescence; inhibition, % at 12.3 µM; 3,300 compounds, 1% hits; AID 743261, 2014; in the data active means inhibition above about 11%
Numbers stand for hits; n = inactive; x = no result given. Unless noted, no stated cut-off is given here; in the data, active means inhibition above about 9.5%; inactive means the rest.

SMILES	PLC-beta3 inh	HGIII-sPLA2 inh	ARFGAP1 inh	PLCg1 inh	ASAP1 GAP inh	PLCg1 ctr	PLCb3 confirm
C#CCOCCOCCOCCNc1nc(N2CCN(C(=O)[C@H](CCCN=C(N)N)n3cc(C(N)[C@@H](C)CC)nn3)CC2)nc(N2CCN(C(=O)[C@H](CC(N)=O)n3cc([C@@H](N)C(C)C)nn3)CC2)n1 (stereo not given in full)	14	n	n	n	n	n	n
COc1ccccc1CC(=O)NC1CCCc2ccccc21 (stereo not given)	n	n	n	n	n	x	x
COc1ccc(CNCCS(=O)(=O)NCc2ccc(OC)cc2)cc1	n	n	n	13	n	n	n
COc1ccccc1N1CC(C(=O)Nc2ccc(N3CCOCC3)cc2)CC1=O (stereo not given)	n	n	n	11.0	n	n	n
COc1ccccc1NCc1nc2ccccc2n1C	n	n	x	n	x	x	x
O=[N+]([O-])c1ccc2[nH]cc(S(=O)(=O)N3CCN(c4cccc(Cl)c4)CC3)c2c1	n	n	n	10	n	14	n
C=C(C)C(=O)Nc1cccc(C2=NOC3(C2)C[C@@H](C(N)=O)N(C(=O)c2cc([N+](=O)[O-])cc([N+](=O)[O-])c2C)C3)c1 (stereo not given in full)	n	n	n	10.0	n	n	n
Cc1ccc(NC(=O)[C@@H]2CC(=O)O[C@@H]2c2ccccc2)cc1C	n	n	x	n	x	x	x
O=[N+]([O-])c1ccccc1CNC1CCCCCC1	n	n	n	n	n	x	x
COc1ccc(C2C(C(=O)NCCCN3CCOCC3)c3ccccc3C(=O)N2c2ccc(OC)cc2)cc1 (stereo not given)	11	n	n	n	n	n	n
CCN(CC)C(=O)C1CCN(c2ncnc3c2cnn3-c2ccc(C)cc2C)CC1	n	n	n	n	n	x	x
CC1CCN(C(=O)CN2C(=O)NC(c3ccccc3)(c3ccccc3)C2=O)CC1	n	n	n	13	n	n	n
COc1ccc(NC(=O)CCN2CCCCCC2)cc1	n	n	n	11	n	n	n
COc1ccc(CCNC(=O)Nc2ccc3c(c2)[C@]2(CC(=O)N(CC(C)C)C2c2ccccc2)C(=O)N3C)cc1OC (stereo not given in full)	n	n	x	n	x	x	x
CN(NS(=O)(=O)c1ccccc1)C(=O)c1ccccc1	n	n	n	12	n	n	n
COc1ccccc1N1CCN(/N=C/c2cccc(OC)c2OC)CC1	n	n	n	n	n	x	x
O=S1(=O)c2ccc(Br)cc2OC[C@H](Cc2ccccc2)N1Cc1cn(Cc2ccc(Cl)cc2)nn1	n	n	x	n	x	x	x
CCCOc1ccc(/C=N\NC(=O)CCc2n[nH]c(=O)[nH]c2=O)cc1OC	12.6	n	n	11.0	n	n	n
Cc1ccc(OCCCC(=O)NCc2ccco2)cc1	n	n	n	n	n	x	x
O=S(=O)(Cc1ccc(Cl)cc1)N1CCCCCC1	n	n	n	n	n	x	x
CCOC(=O)N1CCN(Cc2nc3cc(NC(=O)C(C)C)ccc3n2C)CC1	n	n	n	12	n	n	n
CCOC(=O)CC[C@H]1CC[C@]2(CCCN(C(=O)C3CCCC3)C2)O1	n	n	x	n	x	x	x
O=C(CSc1nc2ccccc2[nH]1)Nc1ccccc1N1CCOCC1	n	n	n	10.1	n	n	n
COC(=O)[C@]12C[C@H](CC(=O)NCCCCc3ccccc3)C(=O)N(Cc3ccccc3)C1=C[C@H](COCc1ccccc1)O[C@@H]2C	n	n	x	n	x	x	x
COC(=O)[C@]12C[C@H](CC(=O)N3CCN(C(=O)C4CC4)CC3)C(=O)N(Cc3cccc4ccccc34)C1=C[C@H](COCc1ccccc1)O[C@@H]2C	n	n	x	14	x	n	n
SMILES	PLC-beta3 inh	HGIII-sPLA2 inh	ARFGAP1 inh	PLCg1 inh	ASAP1 GAP inh	PLCg1 ctr	PLCb3 confirm
O=C1NC[C@H](Cc2ccccc2)N(C[C@H]2CCCN2C[C@H](Cc2ccccc2)N2C[C@H](Cc3ccccc3)N(CC3CCCCC3)C(=O)C2=O)C1=O	n	n	n	13.8	n	n	n
COC(=O)c1cccc(Cn2ccc3ccc(-c4ccc5ccn(C(=O)c6ccc(C)cc6)c5c4)cc32)c1	n	n	x	n	x	x	x
CC(C)C[C@@H](CN1CCC[C@H]1CN1C(=O)C(=O)NC[C@@H]1Cc1ccc(O)cc1)N1C[C@H](Cc2ccccc2)N(CC2CCCCC2)C(=O)C1=O	n	n	n	10.0	n	n	n
Cc1ccc(S(=O)(=O)CCc2nnc(NC(=O)C3CCCO3)s2)cc1 (stereo not given)	n	n	n	9.6	n	n	n
COC(=O)C[C@H]1CC[C@H]2[C@H](COc3ccc(NS(=O)(=O)c4cccc(OC)c4)cc3C(=O)N2C)O1	n	n	x	n	x	x	x
NC1=NC[C@H](Cc2ccc(O)cc2)N1CCc1cc(C(F)(F)F)cc(C(F)(F)F)c1	n	n	n	10.3	n	n	n
COC(=O)[C@]12C[C@H](CC(=O)NCc3ccccc3)C(=O)N(Cc3cccc4ccccc34)C1=C[C@H](COCc1ccccc1)O[C@@H]2C	n	n	x	n	x	x	x
COC(=O)[C@H](C(C)C)N(CCc1cn(CC2CCCCC2)nn1)S(=O)(=O)c1ccccc1Br	n	n	x	n	x	x	x
COc1ccccc1CCn1cnc(-c2ccc(Br)cc2)c1CC(C)C	n	n	n	n	n	x	x
CCOC(=O)N1CCN(CCC(=O)Nc2ccc(C)cc2)CC1	n	n	n	11	n	n	n
COC(=O)c1c(N)sc2c1CC(C)(C)OC2	n	n	n	11	n	n	n
COc1ccc(OC)c(NC(=O)COc2coc(CN3CCCc4ccccc43)cc2=O)c1	n	n	n	17	n	n	n
COC(=O)C(Cc1ccc(O)cc1)NC(=O)C(C)NC(=O)c1ccc(C(C)(C)C)cc1 (stereo not given)	n	n	n	9.7	n	n	n
N=c1c2c(ccn1CCCCc1ccccc1)Oc1ccc3ccccc3c1C2c1ccccc1 (stereo not given)	n	n	x	n	x	x	x
Clc1ccc(OCCCCCN2CCCC2)c(Br)c1	n	n	n	n	n	x	x
CCOC(=O)[C@]12CCCC3=C1N(CCC3)C(=O)[C@@H](CC(=O)NCCC(C)C)C2	n	n	x	n	x	x	x
CCOc1ccc(NC(=O)C2CCN(S(=O)(=O)c3cccnc3)CC2)cc1	n	n	n	12	n	n	n
CC(Nc1ccc(Br)cn1)c1cc(Cl)ccc1O (stereo not given)	n	n	n	9.7	n	n	n
COc1cc(OC)c(OC)cc1CN1CCN(S(=O)(=O)c2ccc(NC(C)=O)cc2)CC1	n	n	n	n	n	x	x
COC(=O)C1=C(C)N(Cc2ccccc2C(F)(F)F)C(=NCc2ccc(C(F)(F)F)cc2)NC1c1ccccc1 (stereo not given)	n	n	n	n	n	x	x

Bioassay records from PubChem.
